What was measured:
[1] = molecular target: T1, D(2) dopamine receptor (Homo sapiens, UniProt P14416); assay: Displacement of [3H]spiperone from human D2long receptor expressed in CHO cell membranes by radioligand binding assay
[2] = molecular target: T1, D(2) dopamine receptor; assay: Displacement of [3H]spiperone from human D2short receptor expressed in CHO cell membranes by radioligand binding assay
[3] = Displacement of [3H]spiperone from human D2short receptor L2.64C mutant expressed in HEK293T cell membranes by radioligand binding assay; conditions: hek-293t
In short: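 Membranes from HEK 293T cells transiently transfected with the mutant receptor in pcDNA3.1 were used for competition binding against [3H]spiperone (81 Ci/mmol), final 0.15-0.30 nM. Nonspecific binding was defined with 10 µM haloperidol. Protein was measured by Lowry with a BSA standard. IC50 came from a sigmoid nonlinear fit and was converted to Ki by Cheng-Prusoff.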

[4] = molecular target: D(3) dopamine receptor (Homo sapiens, UniProt P35462); assay: Displacement of [3H]spiperone from human D3 receptor expressed in CHO cell membranes by radioligand binding assay
Chain of D(3) dopamine receptor (P35462 whole entry): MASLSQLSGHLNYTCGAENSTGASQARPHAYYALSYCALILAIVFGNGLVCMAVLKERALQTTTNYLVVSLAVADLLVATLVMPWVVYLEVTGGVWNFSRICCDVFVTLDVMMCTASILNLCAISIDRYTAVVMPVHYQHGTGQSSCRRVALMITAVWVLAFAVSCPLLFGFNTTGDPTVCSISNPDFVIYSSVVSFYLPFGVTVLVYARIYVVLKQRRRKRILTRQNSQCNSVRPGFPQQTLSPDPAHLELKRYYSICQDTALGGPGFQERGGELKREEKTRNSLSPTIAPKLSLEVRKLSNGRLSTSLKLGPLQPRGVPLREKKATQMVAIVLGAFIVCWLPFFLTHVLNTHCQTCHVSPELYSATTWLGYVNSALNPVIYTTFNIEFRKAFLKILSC

[5] = Displacement of [3H]spiperone from human dopamine D4.4 receptor expressed in CHO cell membranes by radioligand binding assay
In short: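 Competition binding used membranes from CHO cells stably expressing human D4.4R, at 4-10 µg protein/tube, with [3H]spiperone final 0.15-0.30 nM (KD 0.14-0.25 nM, Bmax 1000-1700 […]). Nonspecific binding was defined with 10 µM haloperidol. Ki was obtained by sigmoid fit to IC50 and then Cheng-Prusoff. Each Ki is the mean of two independent experiments, each run in triplicate.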

[6] = species on record: Homo sapiens; assay: Selectivity index, ratio of Ki for human D3 receptor expressed in CHO cell membranes to Ki for human D2short receptor expressed in CHO cell membranes; type: cell-based
In short: (§1)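 Ratios of Ki values from [3H]spiperone competition binding on CHO membranes stably expressing human D2short, D3 or D4.4 receptors. The D3 and D4 Ki values are each divided by the D2short Ki.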

[7] = species on record: Homo sapiens; assay: Selectivity index, ratio of Ki for human dopamine D4.4 receptor expressed in CHO cell membranes to Ki for human D2short receptor expressed in CHO cell membranes; type: cell-based; in short: as §1
[8] = species on record: Homo sapiens; assay: Selectivity index, ratio of Ki for human D2short receptor expressed in CHO cell membranes to Ki for human D2short receptor L2.64C mutant expressed in HEK293T cell membranes; type: cell-based
In short: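 Ratio of the D2short Ki from CHO membranes to the Ki measured at the transiently expressed L2.64C mutant in HEK 293T membranes. Both Ki values come from [3H]spiperone competition binding with Cheng-Prusoff conversion.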

[9] = test system: D(2) dopamine receptor (Homo sapiens), P14416 [L94C]; assay: Irreversible inhibition of [3H]spiperone binding to human D2short receptor L2.64C mutant expressed in HEK293T cell membranes incubated for 120 mins followed by compound wash out by radioligand depletion assay; conditions: HEK-293T
Chain of D(2) dopamine receptor (Homo sapiens), P14416 [L94C] (P14416 whole entry L94C): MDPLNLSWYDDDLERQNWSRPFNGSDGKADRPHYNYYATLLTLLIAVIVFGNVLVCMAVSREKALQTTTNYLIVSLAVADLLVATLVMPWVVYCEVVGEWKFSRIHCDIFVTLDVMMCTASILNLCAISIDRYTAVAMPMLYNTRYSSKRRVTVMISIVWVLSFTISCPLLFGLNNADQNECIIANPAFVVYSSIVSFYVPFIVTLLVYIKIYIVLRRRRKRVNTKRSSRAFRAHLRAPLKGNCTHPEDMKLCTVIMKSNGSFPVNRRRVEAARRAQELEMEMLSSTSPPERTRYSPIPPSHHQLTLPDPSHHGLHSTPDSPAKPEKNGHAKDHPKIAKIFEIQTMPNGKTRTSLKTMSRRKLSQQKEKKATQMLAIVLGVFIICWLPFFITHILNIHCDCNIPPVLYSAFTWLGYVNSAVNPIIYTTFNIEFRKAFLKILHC
In short: (§2)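 For screening, membranes from HEK 293T cells expressing the D2short L2.64C mutant (50 µg/mL protein) were preincubated with compound for 120 min at 37 °C in pH 7.4 Tris buffer. The reference, haloperidol, was used at 20 nM. Membranes were centrifuged and washed four times for 30 min each. Residual specific [3H]spiperone binding was normalized to nonspecific 0% and total 100%. Values are the mean of 2-4 experiments, each in quadruplicate, ±SD.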

[10] = test system: D(2) dopamine receptor (Homo sapiens), P14416 [L94C]; assay: Irreversible inhibition of [3H]spiperone binding to human D2short receptor L2.64C mutant expressed in HEK293T cell membranes at 1 uM incubated for 120 mins followed by compound wash out by radioligand depletion assay; conditions: HEK-293T; in short: as §2
[11] = test system: D(2) dopamine receptor (Homo sapiens), P14416 [L94C]; assay: Irreversible inhibition of [3H]spiperone binding to human D2short receptor L2.64C mutant expressed in HEK293T cell membranes at 10 uM incubated for 120 mins followed by compound wash out by radioligand depletion assay; conditions: HEK-293T; in short: as §2
[12] = test system: D(2) dopamine receptor (Homo sapiens), P14416 [L94C]; assay: Irreversible inhibition of [3H]spiperone binding to human D2short receptor L2.64C mutant expressed in HEK293T cell membranes at 5 uM incubated for 120 mins followed by compound wash out by radioligand depletion assay; conditions: HEK-293T; in short: as §2
[13] = test system: D(2) dopamine receptor (Homo sapiens), P14416 [L94C]; assay: Irreversible inhibition of [3H]spiperone binding to human D2short receptor L2.64C mutant expressed in HEK293T cell membranes at 20 uM incubated for 120 mins followed by compound wash out by radioligand depletion assay; conditions: HEK-293T; in short: as §2
[14] = test system: D(2) dopamine receptor (Homo sapiens), P14416 [L94C]; assay: Irreversible inhibition of [3H]spiperone binding to human D2short receptor L2.64C mutant expressed in HEK293T cell membranes assessed as remaining [3H]spiperone binding at 5 and 20 uM incubated for 120 mins followed by compound wash out by radioligand depletion assay; conditions: HEK-293T; in short: as §2
[15] = test system: D(2) dopamine receptor (Homo sapiens), P14416 [L94C]; assay: Irreversible inhibition of [3H]spiperone binding to human D2short receptor L2.64C mutant expressed in HEK293T cell membranes assessed as covalent binding at 5 and 20 uM incubated for 120 mins followed by compound wash out by radioligand depletion assay; design: scale not given: the % may be the effect or the level left; conditions: HEK-293T; in short: as §2
[16] = test system: HEK-293T; assay: Inhibition of [3H]spiperone binding to human D2short receptor L2.64C mutant expressed in HEK293T cell membranes at 2 and 5 uM incubated for 30 mins by radioligand depletion assay
[17] = test system: HEK-293T; assay: Inhibition of [3H]spiperone binding to human D2short receptor L2.64C mutant expressed in HEK293T cell membranes at 2 and 5 uM incubated for 120 mins by radioligand depletion assay
[18] = test system: HEK-293T; assay: Inhibition of [3H]spiperone binding to human D2short receptor L2.64C mutant expressed in HEK293T cell membranes at 2 and 5 uM incubated for 240 mins by radioligand depletion assay
[19] = test system: HEK-293T; assay: Inhibition of [3H]spiperone binding to human D2short receptor L2.64C mutant expressed in HEK293T cell membranes at 1 and 5 uM incubated for 30 mins by radioligand depletion assay
In short: (§3)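 For kinetics, mutant receptor membranes from HEK 293T cells (50 µg/mL protein) were preincubated with compound at two concentrations for 15 to 240 min, at 37 °C, pH 7.4. The buffer was Tris/EDTA/MgCl2/bacitracin/trypsin inhibitor. Incubation was stopped by centrifugation, then membranes were washed four times (30 min resuspension each). Remaining specific [3H]spiperone binding was then measured, with 10 µM haloperidol defining nonspecific binding. Data were normalized to nonspecific 0% and total 100%.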

[20] = test system: HEK-293T; assay: Inhibition of [3H]spiperone binding to human D2short receptor L2.64C mutant expressed in HEK293T cell membranes at 1 and 5 uM incubated for 240 mins by radioligand depletion assay; conditions: in the assay text read “120 mins” for “240 mins”; in short: as §3

T1 sequence (P14416 whole entry): as the sequence (P14416 whole entry L94C) above, with C94L counted along it

| Structure (SMILES) | Ki [1] [nM] | Ki [2] [nM] | Ki [3] [nM] | Ki [4] [nM] | Ki [5] [nM] | Ratio Ki [6] | Ratio Ki [7] | Ratio Ki [8] | inhibition [9] | inhibition [10] [%] | inhibition [11] [%] | inhibition [12] [%] | inhibition [13] [%] | Activity [14] [%] | Activity [15] [%] | inhibition [16] [%] | inhibition [17] [%] | inhibition [18] [%] | inhibition [19] [%] | inhibition [20] [%] |
| --- | --- | --- | --- | --- | --- | --- | --- | --- | --- | --- | --- | --- | --- | --- | --- | --- | --- | --- | --- | --- |
| O=C(CCCN1CCC(O)(c2ccc(Cl)cc2)CC1)c1ccc(OCCSSCCO)cc1 | 240 | 73 | 330 | 140 | 970 | 1.9 | 13 | 0.22 | Dose-dependent effect | 20 | < 70 |  |  |  |  |  |  |  |  |  |
| O=C(NCCN1CCC(O)(c2ccc(Cl)cc2)CC1)NCCN1C(=O)C=CC1=O | 2200 | 1500 | 860 | 690 | > 50000 | 0.46 | > 33 | 1.7 | Dose-dependent effect |  |  | 60 to 85 | 70 to 95 | 5 | > 90 | 70 to 85 | > 90 |  |  |  |
| COc1cc(CCN2CCC(O)(c3ccc(Cl)cc3)CC2)ccc1OCCCSSCCN | 1000 | 940 | 850 | 600 | 1500 | 0.63 | 1.6 | 1.1 | Dose-dependent effect |  |  | 60 to 85 | 70 to 95 | 10 | > 90 | 87 |  | 85 |  |  |
| O=C(CCCN1CCC(O)(c2ccc(Cl)cc2)CC1)c1ccc(F)cc1 [HALOPERIDOL] |  |  |  |  | 7.2 |  |  |  |  |  |  |  |  |  |  |  |  |  |  |  |
| [N-]=[N+]=NCCSSCCn1cc(C(=O)CCCN2CCC(O)(c3ccc(Cl)cc3)CC2)nn1 | 260 | 140 | 320 | 210 | 3200 | 1.5 | 23 | 0.44 | Dose-dependent effect | 60 to 85 |  | 70 to 95 |  |  |  |  |  |  | 80 | 86 |
| COc1cc(CCN2CCC(O)(c3ccc(Cl)cc3)CC2)ccc1OCCSSCCN | 1500 | 1500 | 550 | 390 | 1100 | 0.26 | 0.73 | 2.7 | Dose-dependent effect |  |  | 60 to 85 | 70 to 95 |  |  | 72 |  | 82 |  |  |

From ChEMBL document CHEMBL4043101, “Potent haloperidol derivatives covalently binding to the dopamine D2 receptor” (Bioorg Med Chem, 2017)
